Assay results: ChEMBL document CHEMBL3272325, “Structure-activity relationships of dimeric Catharanthus alkaloids. 1. Deacetylvinblastine amide (vindesine) sulfate” (J Med Chem, 1978)
The source made the active and inactive calls. The rule behind the calls is not given here.

Key:
B16 [1] = assay: Antitumor activity against mouse B16 cells allografted in B6D2F1 mouse assessed as mean survival time at 0.60 mg/kg/day, ip administered on day 1, 5 and 9 (reference value: 20.0 days); format: functional; settings: route intraperitoneal
Outline: (§1)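 Male B6D2F1 mice implanted ip on day 0 with 0.25 mL of a 20% (w/v) B16 melanoma brei. Alkaloid sulfate salts given ip on days 1, 5, 9 or on days 5, 9, 13, groups of 10, against 30 untreated controls. Read-outs: median survival time with range of individual deaths, and percent increase in life span, with survivors counted on day 56.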

B16 [2] = assay: Antitumor activity against mouse B16 cells allografted in B6D2F1 mouse assessed as mean survival time at 1 mg/kg/day, ip administered on day 1, 5 and 9 (reference value: 20.0 days); format: functional; settings: route intraperitoneal; outline: as §1
B16 [3] = assay: Antitumor activity against mouse B16 cells allografted in B6D2F1 mouse assessed as mean survival time at 1.67 mg/kg/day, ip administered on day 1, 5 and 9 (reference value: 20.0 days); format: functional; settings: route intraperitoneal; outline: as §1
P388 [4] = assay: Antitumor activity against mouse P388 cells allografted in mouse assessed as increase in life span at 0.33 mg/kg/day, ip administered from day 1 to day 9 relative to untreated control; format: functional; settings: route intraperitoneal
Outline: (§2)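 P388 ascites implanted ip in mice, 10 animals per group. Sulfate salts given ip either daily on days 1-9 or as a single dose on day 1. Median life span was calculated using all deaths and survivors. Percent increase in life span was taken over untreated controls. The highest nontoxic dose was noted.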

P388 [5] = assay: Antitumor activity against mouse P388 cells allografted in mouse assessed as increase in life span at 0.22 mg/kg/day, ip administered from day 1 to day 9 relative to untreated control; format: functional; settings: route intraperitoneal; outline: as §2
P388 [6] = assay: Antitumor activity against mouse P388 cells allografted in mouse assessed as increase in life span at 4 mg/kg/day, ip after 1 day; format: functional; settings: 24 h, route intraperitoneal; outline: as §2
P388 [7] = assay: Antitumor activity against mouse P388 cells allografted in mouse assessed as increase in life span at 2.7 mg/kg/day, ip after 1 day; format: functional; settings: 24 h, route intraperitoneal; outline: as §2
P388 [8] = assay: Antitumor activity against mouse P388 cells allografted in mouse assessed as increase in life span at 1.8 mg/kg/day, ip after 1 day; format: functional; settings: 24 h, route intraperitoneal; outline: as §2
P388 [9] = assay: Antitumor activity against mouse P388 cells allografted in mouse assessed as increase in life span at 1.2 mg/kg/day, ip after 1 day; format: functional; settings: 24 h, route intraperitoneal; outline: as §2
[10] = Toxicity in ip dosed mouse allografted with mouse p388 cells administered from day 1 to day 9; format: organism-based; settings: in vivo, read-out: MNTD; outline: as §2
[11] = Toxicity in ip dosed mouse allografted with mouse p388 cells after 1 day; format: organism-based; settings: in vivo, read-out: MNTD; outline: as §2
B16 [12] = assay: Antitumor activity against mouse B16 cells allografted in B6D2F1 mouse assessed as mean survival time at 0.36 mg/kg/day, ip administered on day 1, 5 and 9 (reference value: 20.0 days); format: functional; settings: route intraperitoneal; outline: as §1
B16 [13] = assay: Antitumor activity against mouse B16 cells allografted in B6D2F1 mouse assessed as mean survival time at 0.216 mg/kg/day, ip administered on day 1, 5 and 9 (reference value: 20.0 days); format: functional; settings: route intraperitoneal; outline: as §1
B16 [14] = assay: Antitumor activity against mouse B16 cells allografted in B6D2F1 mouse assessed as increase in life span at 1.67 mg/kg/day, ip administered on day 1, 5 and 9 measured for 56 days relative to untreated control; format: functional; settings: route intraperitoneal; outline: as §1
B16 [15] = assay: Antitumor activity against mouse B16 cells allografted in B6D2F1 mouse assessed as increase in life span at 1 mg/kg/day, ip administered on day 1, 5 and 9 measured for 56 days relative to untreated control; format: functional; settings: route intraperitoneal; outline: as §1
B16 [16] = assay: Antitumor activity against mouse B16 cells allografted in B6D2F1 mouse assessed as increase in life span at 0.60 mg/kg/day, ip administered on day 1, 5 and 9 measured for 56 days relative to untreated control; format: functional; settings: route intraperitoneal; outline: as §1
B16 [17] = assay: Antitumor activity against mouse B16 cells allografted in B6D2F1 mouse assessed as increase in life span at 0.36 mg/kg/day, ip administered on day 1, 5 and 9 measured for 56 days relative to untreated control; format: functional; settings: route intraperitoneal; outline: as §1
B16 [18] = assay: Antitumor activity against mouse B16 cells allografted in B6D2F1 mouse assessed as increase in life span at 0.216 mg/kg/day, ip administered on day 1, 5 and 9 measured for 56 days relative to untreated control; format: functional; settings: route intraperitoneal; outline: as §1
B16 [19] = assay: Antitumor activity against mouse B16 cells allografted in B6D2F1 mouse assessed as mean survival time at 1.67 mg/kg/day, ip administered on day 5, 9 and 13 (reference value: 20.0 days); format: functional; settings: route intraperitoneal; outline: as §1
B16 [20] = assay: Antitumor activity against mouse B16 cells allografted in B6D2F1 mouse assessed as mean survival time at 1 mg/kg/day, ip administered on day 5, 9 and 13 (reference value: 20.0 days); format: functional; settings: route intraperitoneal; outline: as §1
B16 [21] = assay: Antitumor activity against mouse B16 cells allografted in B6D2F1 mouse assessed as mean survival time at 0.60 mg/kg/day, ip administered on day 5, 9 and 13 (reference value: 20.0 days); format: functional; settings: route intraperitoneal; outline: as §1
B16 [22] = assay: Antitumor activity against mouse B16 cells allografted in B6D2F1 mouse assessed as mean survival time at 0.36 mg/kg/day, ip administered on day 5, 9 and 13 (reference value: 20.0 days); format: functional; settings: route intraperitoneal; outline: as §1
B16 [23] = assay: Antitumor activity against mouse B16 cells allografted in B6D2F1 mouse assessed as mean survival time at 0.216 mg/kg/day, ip administered on day 5, 9 and 13 (reference value: 20.0 days); format: functional; settings: route intraperitoneal; outline: as §1
B16 [24] = assay: Antitumor activity against mouse B16 cells allografted in B6D2F1 mouse assessed as increase in life span at 1.67 mg/kg/day, ip administered on day 5, 9 and 13 measured for 56 days relative to untreated control; format: functional; settings: route intraperitoneal; outline: as §1
[25] = Antitumor activity against mouse Ridgeway osteogenic sarcoma cells allografted in mouse at 0.1 to 0.2 mg/kg/day, ip; format: functional; settings: route intraperitoneal
Outline: (§3)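 Sulfate salts given ip on days 1-9 against ROS and GLS in mice; tumor growth scored as percent inhibition versus controls (+++ = 75-100%, ++ = 50-75%, ± = under 25%).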

[26] = Antitumor activity against mouse Gardner lymphosarcoma cell allografted in mouse at 0.1 to 0.2 mg/kg/day, ip; format: functional; settings: route intraperitoneal; outline: as §3
[27] = Acute toxicity in ip dosed mouse; format: organism-based; settings: in vivo
P388 [28] = assay: Antitumor activity against mouse P388 cells allografted in mouse assessed as survival at 1.8 mg/kg/day after 1 day; format: functional, organism-based
Outline: (§4)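 P388 ascites implanted ip in mice; sulfate salts dosed either daily or as a single dose on day 1, 10 animals per group. Survivors per total were recorded, median life span was calculated using all deaths and survivors, and percent increase of life span was reported.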

[29] = Antitumor activity against mouse P1534(J) cells allografted in mouse assessed as tumor growth inhibition at 0.25 mg/kg/day, ip administered from day 1 to day 9 relative to unreated control; format: functional; settings: P1534J, route intraperitoneal, read-out: TGI
Outline: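 P1534(J) leukemia implanted subcutaneously in mice; sulfate salts given ip on days 1-9. Read-out is percent inhibition of tumor growth versus untreated controls.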

[30] = Toxicity in ip dosed mouse allografted with mouse P1534(J) cells administered from day 1 to day 9; format: organism-based; settings: in vivo, read-out: MNTD
Outline: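 P1534(J) leukemia implanted subcutaneously in mice. Sulfate salts given ip daily on days 1-9. Read-out was percent inhibition of tumor growth relative to untreated controls. The highest nontoxic dose was recorded.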

P388 [31] = assay: Antitumor activity against mouse P388 cells allografted in mouse assessed as survival at 1.2 mg/kg/day after 1 day; format: functional, organism-based; outline: as §4
B16 [32] = assay: Antitumor activity against mouse B16 cells allografted in B6D2F1 mouse assessed as increase in life span at 1 mg/kg/day, ip administered on day 5, 9 and 13 measured for 56 days relative to untreated control; format: functional; settings: route intraperitoneal; outline: as §1
B16 [33] = assay: Antitumor activity against mouse B16 cells allografted in B6D2F1 mouse assessed as increase in life span at 0.60 mg/kg/day, ip administered on day 5, 9 and 13 measured for 56 days relative to untreated control; format: functional; settings: route intraperitoneal; outline: as §1
B16 [34] = assay: Antitumor activity against mouse B16 cells allografted in B6D2F1 mouse assessed as increase in life span at 0.36 mg/kg/day, ip administered on day 5, 9 and 13 measured for 56 days relative to untreated control; format: functional; settings: route intraperitoneal; outline: as §1
B16 [35] = assay: Antitumor activity against mouse B16 cells allografted in B6D2F1 mouse assessed as increase in life span at 0.216 mg/kg/day, ip administered on day 5, 9 and 13 measured for 56 days relative to untreated control; format: functional; settings: route intraperitoneal; outline: as §1
[36] = Acute toxicity in rat; format: organism-based; settings: in vivo
Gallus gallus = assay: Neurotoxicity in iv dosed chicken assessed as neuromuscular disturbance by measuring loss of balance; format: organism-based; settings: in vivo
Rhesus monkey [37] = assay: Neurotoxicity in iv dosed monkey assessed as peripheral neuropathy; format: toxicity, organism-based, Macaca mulatta; settings: in vivo
P388 [38] = assay: Antitumor activity against mouse P388 cells allografted in mouse assessed as survival at 0.22 mg/kg/day administered from day 1 to day 9; format: functional, organism-based; outline: as §4
Rhesus monkey [39] = assay: Neurotoxicity in iv dosed monkey assessed as peripheral neuropathy; settings: in vivo

## CC[C@]1(O)C[C@H]2CN(CCc3c([nH]c4ccccc34)[C@@](C(=O)OC)(c3cc4c(cc3OC)N(C=O)[C@H]3[C@@](O)(C(=O)OC)[C@H](OC(C)=O)[C@]5(CC)C=CCN6CC[C@]43[C@@H]65)C2)C1.O=S(=O)(O)O [VINCRISTINE SULFATE]
B16 [1]
  MST: 30.5 days
B16 [2]
  MST: 32.5 days
B16 [3]
  MST: 35 days
P388 [4]
  ILS at 0.33 mg/kg/day: 181%
P388 [5]
  ILS at 0.22 mg/kg/day: 131%
P388 [6]
  ILS at 4 mg/kg/day: 118%
P388 [7]
  ILS at 2.7 mg/kg/day: 100%
P388 [8]
  ILS at 1.8 mg/kg/day: 81%
P388 [9]
  ILS at 1.2 mg/kg/day: 68%
[10]
  MTD: 0.33 mg/kg/day
[11]
  MTD at 24 h: 4 mg/kg/day
B16 [12]
  MST: 26 days
B16 [13]
  MST: 24 days
B16 [14]
  ILS at 1.67 mg/kg/day: 75%
B16 [15]
  ILS at 1 mg/kg/day: 62%
B16 [16]
  ILS at 0.6 mg/kg/day: 52%
B16 [17]
  ILS at 0.36 mg/kg/day: 30%
B16 [18]
  ILS at 0.216 mg/kg/day: 20%
B16 [19]
  MST: 26 days
B16 [20]
  MST: 29.5 days
B16 [21]
  MST: 24.5 days
B16 [22]
  MST: 24 days
B16 [23]
  MST: 24.5 days
B16 [24]
  ILS at 1.67 mg/kg/day: 30%
[25]
  TGI: 75%
[26]
  TGI: 75%
[27]
  LD50: 2.1 mg/kg
P388 [28]
  Activity: inactive
[29]
  inhibition in vivo at 0.25 mg/kg/day: 77%
[30]
  MTD: 0.25 mg/kg/day
P388 [31]
  Activity: inactive
B16 [32]
  ILS at 1 mg/kg/day: 48%
B16 [33]
  ILS at 0.6 mg/kg/day: 22%
B16 [34]
  ILS at 0.36 mg/kg/day: 20%
B16 [35]
  ILS at 0.216 mg/kg/day: 22%
[36]
  LD50: 1 mg/kg
Gallus gallus
  Activity: Toxic
Rhesus monkey [37]
  Activity: Toxic
P388 [38]
  Activity: inactive
Rhesus monkey [39]
  Activity: Toxic
